Measured values published in article PMC3178889 (Nature neuroscience, 2011).
“Also recorded” adds a separate entry of the source. No end group written: not given here. *: point of attachment. Myristoyl = CCCCCCCCCCCCCC(=O)*; Lauroyl = CCCCCCCCCCCC(=O)*

Assays:
[1] = tested on: binding of Tα to UNC119; parameters: species or system bovine; conditions: GST-UNC119 pulldown from retina lysate in the presence of peptide; immunoblot
[2] = biological target: human UNC119 (Homo sapiens, UniProt Q13432); experiment: Isothermal titration calorimetry; type: binding; conditions: ITC; for binding relative to the lauroyl Tα peptide: compared with lauroyl-GAGASAEEKH
[3] = tested on: GST-UNC119; experiment: GST-UNC119 pulldown of proteins from retina lysates or HEK cells; type: binding, bovine
[4] = tested on: rod photoreceptors; conditions: passive diffusion after light activation; cited from earlier work
[5] = tested on: Tα; experiment: GST-UNC119B pulldown from bovine retina lysate; type: binding; conditions: unpublished results of the authors
[6] = tested on: GTPase activity of Tα (purified Tαβγ); experiment: GTPase activity of purified Tαβγ in the presence of depleted ROS membranes; type: biochemical
How it was run: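 Purified native transducin (Tαβγ) reconstituted with depleted rod outer segment membranes, which carry rhodopsin and a trace of residual transducin. […] Components (transducin, UNC119, depleted membranes) checked by SDS-PAGE.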

[7] = tested on: transducin; conditions: absence of rhodopsin; cited from earlier work

## GAGASAEEKH
[1]
  competition for binding of Tα to UNC119: did not

## Lauroyl-GAGASAEEKH
[1]
  competition for binding of Tα to UNC119: competes for binding

## Lauroyl-GSCQSNENSE
[2]; listed as Lauroyl-ODR-3
  binding relative to the lauroyl Tα peptide: more than one order of magnitude weaker
[2]; listed as ODR-3 N-terminal peptide
  binding relative to the lauroyl Tα peptide: lower affinity interaction

## Myristoyl-GAGASAEEKH
[2]
  interaction with recombinant human UNC119: tight binding
[2]; one-site model
  number of binding sites: single site

## Tα(G2A): Tα with G2 replaced with alanine, a mutation preventing Tα acylation
[3]; bovine Tα or Tα(G2A) expressed in HEK cells, anti-Tα blot
  interaction with GST-UNC119 in pulldown of protein expressed in HEK cells: does not interact; also recorded: did not interact

## Tα: rod photoreceptor transducin α-subunit
[3]; bovine or mouse retina lysate, Coomassie/LC-MS/MS or immunoblot
  interaction with GST-UNC119 in pulldown from retina lysate: UNC119 interacts with Tα; also recorded: is pulled down
[4]
  t1/2 of light-induced translocation to the inner segment: 3 to 5 min

## Tβγ: transducin βγ subunits
[4]
  t1/2 of light-induced translocation to the inner segment: approximately 12 min

## UNC119B: isoform encoded by UNC119B gene, 61% similar and 52% identical to UNC119
[5]
  pulldown of Tα by GST-UNC119B: pulls down Tα from bovine retina lysate

## transducin: purified native heterotrimeric transducin
[6]; depleted ROS membranes reconstituted with transducin
  Kcat of GTPase: 1.5 moles GTPhydrolyzed/mol transducin/min
[6]; purified Tαβγ in the presence of ROS membranes, Fig. 5C red line
  GTPase activity rate of the reconstituted system: 1.5 mole GTP/min
[7]
  GTP/GDP exchange rate constant: 10^−4 /sec
